Laboratory results reported in ChEMBL document CHEMBL3769304, “Potent α-amino-β-lactam carbamic acid ester as NAAA inhibitors. Synthesis and structure-activity relationship (SAR) studies” (Eur J Med Chem, 2016).
≈ marks a conversion by molar mass, not a printed value.

What was measured:
[1] = target: T1, N-acylethanolamine-hydrolyzing acid amidase (Homo sapiens, UniProt Q02083); assay: Inhibition of human NAAA expressed in HEK293 cells preincubated for 10 mins followed by N-(4-methyl-2-oxo-chromen-7-yl)-hexadecanamide substrate addition for 50 mins by fluorescence assay; format: cell-based
T1 sequence (Q02083 whole entry): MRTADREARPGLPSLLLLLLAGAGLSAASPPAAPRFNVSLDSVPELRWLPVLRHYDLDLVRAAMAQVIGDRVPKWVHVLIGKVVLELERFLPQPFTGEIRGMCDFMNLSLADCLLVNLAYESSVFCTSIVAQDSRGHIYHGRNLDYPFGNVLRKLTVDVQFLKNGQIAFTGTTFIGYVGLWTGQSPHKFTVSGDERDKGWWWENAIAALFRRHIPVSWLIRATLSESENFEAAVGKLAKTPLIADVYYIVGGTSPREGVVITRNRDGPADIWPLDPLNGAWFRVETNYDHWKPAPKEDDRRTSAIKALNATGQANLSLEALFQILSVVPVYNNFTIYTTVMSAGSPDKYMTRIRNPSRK

[2] = Half life in mouse plasma after 2 hrs by LC/MS-MS analysis; format: ADME, cell-free
[3] = Half life in rat liver microsomes preincubated for 15 mins followed by NADPH addition measured after 1 hr by LC/MS-MS analysis; format: ADME
[4] = Half life in rat plasma after 2 hrs by LC/MS-MS analysis; format: ADME, cell-free
Homo sapiens = species on record: Homo sapiens; assay: Selectivity ratio of IC50 for human acid ceramidase to IC50 for recombinant human NAAA
[5] = target: T2, Fatty-acid amide hydrolase 1 (Homo sapiens) (UniProt O00519); assay: Inhibition of human FAAH at 10 uM by fluorescence assay
T2 sequence (whole entry): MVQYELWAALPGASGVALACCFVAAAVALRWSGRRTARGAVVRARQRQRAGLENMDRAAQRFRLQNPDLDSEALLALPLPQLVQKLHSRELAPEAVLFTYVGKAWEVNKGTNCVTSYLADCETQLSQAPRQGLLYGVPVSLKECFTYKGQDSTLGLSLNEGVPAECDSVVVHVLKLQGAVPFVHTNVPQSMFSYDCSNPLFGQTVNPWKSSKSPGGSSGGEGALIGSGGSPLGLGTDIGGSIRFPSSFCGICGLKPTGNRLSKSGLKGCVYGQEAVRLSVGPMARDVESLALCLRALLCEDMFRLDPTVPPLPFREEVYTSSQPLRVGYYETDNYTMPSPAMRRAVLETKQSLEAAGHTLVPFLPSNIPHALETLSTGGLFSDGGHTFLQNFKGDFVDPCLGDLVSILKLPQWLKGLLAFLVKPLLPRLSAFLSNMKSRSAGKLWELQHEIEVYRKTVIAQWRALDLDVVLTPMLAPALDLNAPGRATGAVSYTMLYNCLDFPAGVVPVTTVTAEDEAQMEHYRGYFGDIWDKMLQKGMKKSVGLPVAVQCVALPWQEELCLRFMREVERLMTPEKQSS
Summary of the method: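 Enzyme source: membrane pellet (105,000 × g, re-suspended in PBS) from HEK293 cells stably transfected with h-FAAH-1; fluorogenic read-out; percent inhibition at 10 µM from two determinations.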

[6] = Half life in mouse liver microsomes preincubated for 15 mins followed by NADPH addition measured after 1 hr by LC/MS-MS analysis; format: ADME
[7] = Kinetic solubility of the compound in PBS at pH 7.4 after 24 hrs by UPLC/MS analysis; format: physicochemical; conditions: read-out: Kinetic_solubility
Summary of the method: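 Kinetic solubility measured in PBS, pH 7.4; mean of three or more determinations.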

Acid ceramidase = target: T3, Acid ceramidase (Homo sapiens, UniProt Q13510); assay: Inhibition of human acid ceramidase by UPLC/MS analysis
T3 sequence (Q13510 whole entry): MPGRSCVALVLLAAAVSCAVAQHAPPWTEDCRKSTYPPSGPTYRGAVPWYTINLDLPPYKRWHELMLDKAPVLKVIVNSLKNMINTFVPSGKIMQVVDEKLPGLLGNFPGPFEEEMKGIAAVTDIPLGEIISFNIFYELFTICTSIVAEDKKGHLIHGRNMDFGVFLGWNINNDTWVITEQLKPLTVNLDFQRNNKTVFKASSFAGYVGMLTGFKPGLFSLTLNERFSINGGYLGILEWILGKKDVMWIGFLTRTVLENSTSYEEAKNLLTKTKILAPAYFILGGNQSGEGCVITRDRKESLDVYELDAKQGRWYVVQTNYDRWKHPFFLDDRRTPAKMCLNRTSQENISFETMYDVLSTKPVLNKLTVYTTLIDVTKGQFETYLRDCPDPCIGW

[8] = target: T1, N-acylethanolamine-hydrolyzing acid amidase; assay: Inhibition of human NAAA expressed in HEK293 cells preincubated for 10 mins followed by N-(4-methyl-2-oxo-chromen-7-yl)-hexadecanamide substrate addition for 50 mins by microplate reader analysis

O=C(N[C@H]1CNC1=O)OCCCCc1ccccc1
IC50 [1]: 1110 nM

Cc1ccc(COC(=O)N[C@H]2CNC2=O)cc1
IC50 [1]: 1040 nM

O=C(N[C@H]1CNC1=O)OCc1ccc2c(c1)OC(F)(F)O2
half-life [2]: 25 min | half-life [3]: 40 min | half-life [4]: > 120 min | Ratio IC50 (Homo sapiens): 365 | inhibition [5]: < 10% | half-life [6]: 30 min | solubility kinetic at 24 h [7]: > 250 µM | IC50 (Acid ceramidase): 8090 nM

O=C(N[C@H]1CNC1=O)OCCCCc1ccc(C(F)(F)F)cc1
IC50 [1]: 73 nM

CCCOc1ccc(COC(=O)N[C@H]2CNC2=O)cc1
half-life [2]: 31 min | half-life [3]: < 5 min | half-life [4]: > 120 min | inhibition [5]: < 10% | half-life [6]: 11 min | solubility kinetic at 24 h [7]: > 250 µM | IC50 (Acid ceramidase): 2410 nM

O=C(N[C@H]1CNC1=O)OCCCOC1CCCCC1
IC50 [1]: 2670 nM

O=C(N[C@H]1CNC1=O)OCCCCC1CCC(F)(F)CC1
half-life [2]: 33 min | half-life [3]: 10 min | half-life [4]: 7 min | Ratio IC50 (Homo sapiens): 140 | inhibition [5]: < 10% | half-life [6]: 34 min | solubility kinetic at 24 h [7]: > 250 µM | IC50 (Acid ceramidase): 10500 nM

O=C(N[C@H]1CNC1=O)OCc1ccc2c(c1)CCC2
IC50 [1]: 130 nM

O=C(N[C@H]1CNC1=O)OCCCCC1CCCCC1
half-life [2]: 41 min | half-life [3]: < 5 min | half-life [4]: 12 min | inhibition [5]: < 10% | half-life [6]: < 5 min | solubility kinetic at 24 h [7]: 144 µM (≈ 38.6 µg/mL) | IC50 (Acid ceramidase): 6270 nM

O=C(N[C@H]1CNC1=O)OCCCC1CCCCC1
IC50 [1]: 44 nM

CCCCCCCCC(=O)N[C@H]1CNC1=O
IC50 [8]: 340 nM

COc1ccc(CCCCOC(=O)N[C@H]2CNC2=O)cc1
IC50 [1]: 520 nM

O=C(N[C@H]1CNC1=O)OCc1ccc(C2CCCCC2)cc1
half-life [2]: 57 min | half-life [3]: < 5 min | half-life [4]: 104 min | Ratio IC50 (Homo sapiens): 125 | inhibition [5]: < 10% | half-life [6]: 5 min | solubility kinetic at 24 h [7]: 51 µM (≈ 15.4 µg/mL) | IC50 (Acid ceramidase): 1510 nM

CCCCc1ccc(COC(=O)N[C@H]2CNC2=O)cc1
half-life [2]: 29 min | half-life [3]: < 5 min | half-life [4]: > 120 min | Ratio IC50 (Homo sapiens): 55 | inhibition [5]: < 10% | half-life [6]: < 5 min | solubility kinetic at 24 h [7]: 83 µM (≈ 22.9 µg/mL) | IC50 (Acid ceramidase): 390 nM
